Measurements from ChEMBL document CHEMBL1139361, “Comparative positron-emission tomography (PET) imaging and phototherapeutic potential of 124I- labeled methyl- 3-(1'-iodobenzyloxyethyl)pyropheophorbide-a vs the corresponding glucose and galactose conjugates” (J Med Chem, 2009).
Each block holds one compound with its values, some of them ahead of it. Activity calls are given as the source filed them. No cut-off for these calls is given here.

Legend:
Mus musculus [1] = test: Toxicity in C3H/HeJ mouse xenografted with mouse RIF cells at 1.5 umol/kg, iv irradiated for 30 mins measured after 24 hrs photodynamic therapy; type: organism-based; settings: in vivo
Summary of the method: (§1)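 Female C3H/HeJ mice given 2×10^5 RIF cells intradermally on flank; tumors grown to 4–5 mm diameter. Hair removed, photosensitizer injected iv (0.5, 1.0, 1.5 μmol/kg; five mice/group). At 24 h, unanesthetized restrained mice irradiated over 1 cm² with dye laser, 665 nm, 75 mW/cm², 135 J/cm² (30 min). Daily observation for weight loss, scabbing, regrowth and deaths; sacrifice at 400 mm^3; tumor-free status followed to day 60.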

[2] = Ratio of drug level in tumor to liver of iv dosed C3H/HeJ mouse bearing mouse RIF cells after 24 hrs; type: ADME, organism-based; settings: in vivo
Summary of the method: (§2)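 RIF-bearing C3H mice given ¹²⁴I-labeled photosensitizer (15–200 μCi, tail vein, in saline with 10% ethanol). 3–4 mice killed at each time point, tumor and liver weighed and gamma-counted. Uptake expressed as %ID/g, and tumor to liver ratio taken from the %ID/g values.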

[3] = Ratio of drug level in tumor to liver of iv dosed C3H/HeJ mouse bearing mouse RIF cells after 48 hrs; type: ADME, organism-based; settings: in vivo; summary of the method: as §2
Mus musculus [4] = test: Toxicity in C3H/HeJ mouse xenografted with mouse RIF cells at 1 umol/kg, iv irradiated for 30 mins measured after 24 hrs photodynamic therapy; type: organism-based; settings: in vivo; summary of the method: as §1
RIF [5] = test: Antitumor activity against mouse RIF cells xenografted in C3H/HeJ mouse at 0.50 umol/kg, iv irradiated for 30 mins measured after 24 hrs by photodynamic therapy; type: functional, organism-based; settings: tested as the 124I-labelled form; summary of the method: as §1
[6] = Biodistribution in tumor of iv dosed C3H/HeJ mouse bearing mouse RIF cells after 48 hrs; type: ADME, organism-based, Neoplasm; settings: read-out: Drug uptake
Summary of the method: (§3)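 ¹²⁴I-labeled photosensitizer formulated in saline with 10% ethanol, 15–200 μCi via tail vein into C3H mice bearing RIF tumors (3×10^5 cells sc in axilla, 4–5 mm) or BALB/c mice bearing Colon-26 tumors. 3–4 mice per time point killed at 24, 48, 72, 96 h. Tumor and organs weighed and gamma-counted; uptake given as %ID/g, mean of group.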

[7] = Biodistribution in tumor of iv dosed BALB/c mouse bearing mouse Colon-26 cells after 96 hrs; type: ADME, organism-based, Neoplasm; settings: read-out: Drug uptake; summary of the method: as §3
[8] = Biodistribution in tumor of iv dosed C3H/HeJ mouse bearing mouse RIF cells after 96 hrs; type: ADME, organism-based, Neoplasm; settings: read-out: Drug uptake; summary of the method: as §3
[9] = Biodistribution in tumor of iv dosed C3H/HeJ mouse bearing mouse RIF cells after 24 hrs; type: ADME, organism-based, Neoplasm; settings: read-out: Drug uptake; summary of the method: as §3
[10] = Biodistribution in tumor of iv dosed BALB/c mouse bearing mouse Colon-26 cells after 24 hrs; type: ADME, organism-based, Neoplasm; settings: read-out: Drug uptake; summary of the method: as §3
[11] = Biodistribution in tumor of iv dosed BALB/c mouse bearing mouse Colon-26 cells after 48 hrs; type: ADME, organism-based, Neoplasm; settings: read-out: Drug uptake; summary of the method: as §3
[12] = Biodistribution in tumor of iv dosed C3H/HeJ mouse bearing mouse RIF cells after 72 hrs; type: ADME, organism-based, Neoplasm; settings: read-out: Drug uptake; summary of the method: as §3
[13] = Biodistribution in tumor of iv dosed BALB/c mouse bearing mouse Colon-26 cells after 72 hrs; type: ADME, organism-based, Neoplasm; settings: read-out: Drug uptake; summary of the method: as §3
RIF [14] = test: Antitumor activity against mouse RIF cells xenografted in C3H/HeJ mouse assessed as increase in photosensitizing ability at 1.5 umol/kg, iv irradiated for 30 mins measured after 60 days photodynamic therapy; type: functional, organism-based; settings: tested as the 124I-labelled form; summary of the method: as §1
[15] = Biodistribution in tumor of iv dosed C3H/HeJ mouse bearing mouse RIF cells assessed as relative uptake value after 3 days by PET imaging; type: ADME, organism-based, Neoplasm; settings: in vivo, 72 h
[16] = Biodistribution in tumor of iv dosed BALB/c mouse bearing mouse Colon-26 cells assessed as relative uptake value after 48 hrs by PET imaging; type: ADME, organism-based, Neoplasm; settings: in vivo

Ratio [2]: 0.05 | Ratio [3]: 0.06
Compound: CCC1=C(C)c2cc3[nH]c(cc4nc(c5c6[nH]c(cc1n2)c(C)c6C(=O)C5)[C@@H](CCC(=O)N[C@@H]1O[C@H](CO)[C@H](O)[C@H](O)[C@H]1O)[C@@H]4C)c(C)c3C(C)OCc1cccc([124I])c1 (stereo partly specified)
Activity (Mus musculus [1]): Toxic | Activity (Mus musculus [4]): Toxic

Ratio [2]: 0.32 | Ratio [3]: 0.56 | tissue uptake at 48 h [6]: 2.1 %ID/g | tissue uptake at 96 h [7]: 2 %ID/g | tissue uptake at 96 h [8]: 0.6 %ID/g | tissue uptake at 24 h [9]: 4.1 %ID/g | tissue uptake at 24 h [10]: 4.6 %ID/g | tissue uptake at 48 h [11]: 4.4 %ID/g | tissue uptake at 72 h [12]: 0.8 %ID/g | tissue uptake at 72 h [13]: 2.5 %ID/g
Compound: CCC1=C(C)c2cc3[nH]c(cc4nc(c5c6[nH]c(cc1n2)c(C)c6C(=O)C5)[C@@H](CCC(=O)OC)[C@@H]4C)c(C)c3C(C)OCc1cccc([124I])c1 (stereo partly specified)

Ratio [2]: 0.08 | Ratio [3]: 0.13
Compound: CCC1=C(C)c2cc3[nH]c(cc4nc(c5c6[nH]c(cc1n2)c(C)c6C(=O)C5)[C@@H](CCC(=O)N[C@@H]1[C@@H](O)[C@H](O)[C@@H](CO)O[C@H]1O)[C@@H]4C)c(C)c3C(C)OCc1cccc([124I])c1 (stereo partly specified)

Further lines, the compound ahead of its results:

Compound: CCC1=C(C)c2cc3[nH]c(cc4nc(c5c6[nH]c(cc1n2)c(C)c6C(=O)C5)[C@@H](CCC(=O)N[C@@H]1O[C@H](CO)[C@H](O)[C@H](O)[C@H]1O)[C@@H]4C)c(C)c3C(C)OCc1cccc(I)c1 (stereo partly specified)
Activity (RIF [5]): inactive

Compound: CCC1=C(C)c2cc3[nH]c(cc4nc(c5c6[nH]c(cc1n2)c(C)c6C(=O)C5)[C@@H](CCC(=O)OC)[C@@H]4C)c(C)c3C(C)OCc1cccc(I)c1 (stereo partly specified)
Activity (RIF [14]): Active | Activity (RIF [5]): inactive

Compound: OC[C@H]1O[C@@H](O)[C@H]([18F])[C@@H](O)[C@@H]1O [FLUDEOXYGLUCOSE-F18]
Activity [15]: 0.035 | Activity [16]: 4
